The values that follow come from ChEMBL document CHEMBL4622983, “Structure-Activity Relationship Studies of α-Ketoamides as Inhibitors of the Phospholipase A and Acyltransferase Enzyme Family” (J Med Chem, 2020).

Experiment [1] has as its target Fatty-acid amide hydrolase 1 (Mus musculus) (UniProt O08914). As to the kind of experiment: Inhibition of mouse brain membrane FAAH assessed as enzyme remaining activity at 10 uM preincubated for 30 mins followed by MB064 or FP-TAMRA addition and measured after 15 mins by SDS-PAGE based ABPP analysis relative to control. The class given is cell membranes. The gist of the method: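 Mouse brain membrane proteome (2 μg/μL) preincubated with 10 μM inhibitor for 30 min at rt. Then MB064 250 nM or FP-TAMRA 500 nM for 15 min at rt. Resolved on 10% SDS-PAGE, fluorescence normalized to Coomassie. Reported as % remaining activity ± SD, n = 3.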

Experiment [2] addresses T1, Phospholipase A and acyltransferase 5 (Homo sapiens) (UniProt Q96KN8).
T1 sequence (whole entry): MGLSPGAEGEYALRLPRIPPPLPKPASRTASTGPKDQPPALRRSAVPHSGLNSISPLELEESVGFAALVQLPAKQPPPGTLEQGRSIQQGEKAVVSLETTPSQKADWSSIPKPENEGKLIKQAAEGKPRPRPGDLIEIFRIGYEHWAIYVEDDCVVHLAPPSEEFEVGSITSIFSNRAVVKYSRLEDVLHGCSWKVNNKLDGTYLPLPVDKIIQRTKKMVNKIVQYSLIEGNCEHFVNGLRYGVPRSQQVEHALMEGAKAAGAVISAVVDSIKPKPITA
As to the kind of experiment: Inhibition of full-length C-terminal FLAG-tagged human PLAAT5 expressed in human U2OS cells assessed as reduction in anandamide level at 10 uM incubated for 4 hrs by LC-MS/MS analysis relative to control. The experiment is classed as cell-based. Put shortly:
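U2OS cells transfected with PLAAT2, PLAAT5 or empty vector (PEI, 1:5 plasmid/PEI). At 24 h, switched to serum-free medium with 10 μM compound (0.1% DMSO) or DMSO for 4 h at 37 °C. Pellets extracted with MTBE against deuterated internal standards. NAEs, 2-AG and free fatty acids quantified by LC–MS/MS, normalized to live cell count. Four biological replicates; one-way ANOVA.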

The target of experiment [3] is Monoglyceride lipase (Homo sapiens) (UniProt Q99685). Nature of the experiment: Inhibition of human MAGL expressed in HEK293 cells assessed as enzyme remaining activity at 10 uM measured by natural substrate-based fluorescence assay relative to control.

SMILES strings stand for the structures.

Monoglyceride lipase (Homo sapiens), sequence (Q99685 whole entry): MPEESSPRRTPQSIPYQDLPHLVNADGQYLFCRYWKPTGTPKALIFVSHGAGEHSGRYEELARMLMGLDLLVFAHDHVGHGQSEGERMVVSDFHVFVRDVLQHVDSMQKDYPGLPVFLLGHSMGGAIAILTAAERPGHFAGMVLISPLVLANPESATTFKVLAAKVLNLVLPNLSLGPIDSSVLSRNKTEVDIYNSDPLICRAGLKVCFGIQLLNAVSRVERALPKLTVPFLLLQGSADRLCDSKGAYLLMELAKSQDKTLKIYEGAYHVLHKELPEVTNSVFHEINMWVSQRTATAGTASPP
Fatty-acid amide hydrolase 1 (Mus musculus), sequence (O08914 whole entry): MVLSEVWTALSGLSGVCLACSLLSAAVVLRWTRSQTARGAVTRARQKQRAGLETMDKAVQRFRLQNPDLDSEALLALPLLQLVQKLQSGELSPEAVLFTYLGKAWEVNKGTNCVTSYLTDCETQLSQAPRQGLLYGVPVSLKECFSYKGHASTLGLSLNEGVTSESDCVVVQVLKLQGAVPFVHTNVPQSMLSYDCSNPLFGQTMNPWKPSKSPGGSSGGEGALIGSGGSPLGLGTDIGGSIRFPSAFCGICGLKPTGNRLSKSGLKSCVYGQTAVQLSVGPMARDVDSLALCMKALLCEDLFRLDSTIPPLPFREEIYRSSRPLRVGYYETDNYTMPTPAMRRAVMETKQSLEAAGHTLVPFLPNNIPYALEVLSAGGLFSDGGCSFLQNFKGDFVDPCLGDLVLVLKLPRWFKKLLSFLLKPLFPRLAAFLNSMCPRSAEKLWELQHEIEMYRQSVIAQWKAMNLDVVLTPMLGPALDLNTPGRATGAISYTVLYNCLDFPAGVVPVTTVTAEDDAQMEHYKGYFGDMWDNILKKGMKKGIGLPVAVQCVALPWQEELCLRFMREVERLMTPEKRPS

For `O=C(CCCc1ccccc1)C(=O)NCCc1ccc(Oc2ccccc2)cc1`, the results for the Activity in experiment [1] and in experiment [3] were 108% and 105%, respectively. Besides, the fold change (FC) in experiment [2] turned out to be 2.
